Source: ChEMBL document CHEMBL4052817 (J Med Chem, 2017)

Key:
[1] = target: Indoleamine 2,3-dioxygenase 1 (Homo sapiens, UniProt P14902); assay: Inhibition of human recombinant IDO-1 using L-Trp as substrate after 15 mins by PDMAB-based assay
[2] = test system: Plasma; assay: Drug level in mouse plasma treated with (R)-3-(5-fluoro-1H-indol-3-yl)pyrrolidine-2,5-dione after 48 hrs; format: ADME, cell-free
Summary of the method: (§1)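 (R)-enantiomer incubated for 48 h in phosphate-buffered saline (pH 7.4) or in mouse, rat, dog or acidified dog plasma. The (R)-enantiomer remaining and (S)-enantiomer formed were quantified (%) by chiral LC/MS-MS.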

[3] = test system: Plasma; assay: Drug level in dog plasma treated with (R)-3-(5-fluoro-1H-indol-3-yl)pyrrolidine-2,5-dione after 48 hrs; format: ADME, cell-free, Canis lupus familiaris; summary of the method: as §1
[4] = Drug level in phosphate buffer saline at pH 7.4 treated with (R)-3-(5-fluoro-1H-indol-3-yl)pyrrolidine-2,5-dione after 48 hrs; summary of the method: as §1
[5] = test system: Plasma; assay: Drug level in dog acidified plasma treated with (R)-3-(5-fluoro-1H-indol-3-yl)pyrrolidine-2,5-dione after 48 hrs; format: ADME, cell-free, Canis lupus familiaris; summary of the method: as §1
[6] = test system: Plasma; assay: Drug level in rat plasma treated with (R)-3-(5-fluoro-1H-indol-3-yl)pyrrolidine-2,5-dione after 48 hrs; format: ADME, cell-free; summary of the method: as §1
[7] = Fraction unbound in human plasma after 48 hrs; format: ADME, cell-free
[8] = test system: Cynomolgus monkey; assay: Drug level in cynomolgus monkey treated with (R)-3-(5-fluoro-1H-indol-3-yl)pyrrolidine-2,5-dione at 10 mg/kg, po; format: ADME, organism-based, Macaca fascicularis; settings: in vivo
Summary of the method: (§2)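 (R)-enantiomer or racemate dosed orally at 10 mg/kg to monkeys. Total plasma concentrations of each enantiomer were followed over time.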

[9] = Intrinsic clearance in mouse microsomes; format: ADME, Microsome
[10] = Fraction unbound in human plasma; format: ADME, cell-free
Summary of the method: (§3)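 Racemate incubated with plasma from preclinical species and humans. The unbound fraction of the (R)-enantiomer was determined.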

[11] = Apparent permeability across human Caco2 cells; format: ADME, cell-based; settings: Caco-2
[12] = target: Cytochrome P450 3A4 (Homo sapiens, UniProt P08684); assay: Inhibition of CYP3A4 (unknown origin); format: ADME
Cytochrome P450 3A4, sequence (P08684 whole entry): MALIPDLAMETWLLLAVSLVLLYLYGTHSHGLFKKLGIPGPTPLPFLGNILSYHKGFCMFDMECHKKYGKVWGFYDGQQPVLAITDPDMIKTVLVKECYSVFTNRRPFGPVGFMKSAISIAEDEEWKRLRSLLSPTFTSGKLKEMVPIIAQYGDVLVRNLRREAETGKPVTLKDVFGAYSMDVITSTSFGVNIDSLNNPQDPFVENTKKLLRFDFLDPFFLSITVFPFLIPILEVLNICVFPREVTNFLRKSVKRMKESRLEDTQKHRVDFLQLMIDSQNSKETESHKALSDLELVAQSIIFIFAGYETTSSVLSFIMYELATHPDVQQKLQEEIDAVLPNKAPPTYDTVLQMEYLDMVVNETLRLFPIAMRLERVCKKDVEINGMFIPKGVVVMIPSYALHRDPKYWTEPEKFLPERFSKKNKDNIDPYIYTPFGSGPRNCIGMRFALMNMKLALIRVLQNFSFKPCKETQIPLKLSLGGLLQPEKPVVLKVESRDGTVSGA

[13] = Clearance in mouse; format: ADME, organism-based; settings: in vivo
[14] = Half life in mouse; format: ADME, organism-based; settings: in vivo
[15] = target: Cytochrome P450 2D6 (Homo sapiens, UniProt P10635); assay: Inhibition of CYP2D6 (unknown origin); format: ADME
Cytochrome P450 2D6, sequence (P10635 whole entry): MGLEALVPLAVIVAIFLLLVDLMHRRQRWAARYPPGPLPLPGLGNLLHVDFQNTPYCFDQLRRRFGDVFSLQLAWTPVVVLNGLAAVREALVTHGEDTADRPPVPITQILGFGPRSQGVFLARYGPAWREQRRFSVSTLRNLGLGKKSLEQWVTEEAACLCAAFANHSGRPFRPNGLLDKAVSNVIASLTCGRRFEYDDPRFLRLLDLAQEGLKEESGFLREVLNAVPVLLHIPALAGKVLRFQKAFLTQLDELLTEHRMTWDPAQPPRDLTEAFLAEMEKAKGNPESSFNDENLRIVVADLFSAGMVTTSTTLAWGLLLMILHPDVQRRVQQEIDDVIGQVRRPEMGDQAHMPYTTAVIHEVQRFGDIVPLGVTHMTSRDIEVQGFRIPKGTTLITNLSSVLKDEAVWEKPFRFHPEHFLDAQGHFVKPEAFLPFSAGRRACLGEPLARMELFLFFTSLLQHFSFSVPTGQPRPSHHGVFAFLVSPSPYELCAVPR

[16] = Oral bioavailability in mouse at 5 mg/kg; format: ADME, organism-based; settings: in vivo
[17] = target: Cytochrome P450 2C19 (Homo sapiens, UniProt P33261); assay: Inhibition of CYP2C19 (unknown origin); format: ADME
Cytochrome P450 2C19, sequence (P33261 whole entry): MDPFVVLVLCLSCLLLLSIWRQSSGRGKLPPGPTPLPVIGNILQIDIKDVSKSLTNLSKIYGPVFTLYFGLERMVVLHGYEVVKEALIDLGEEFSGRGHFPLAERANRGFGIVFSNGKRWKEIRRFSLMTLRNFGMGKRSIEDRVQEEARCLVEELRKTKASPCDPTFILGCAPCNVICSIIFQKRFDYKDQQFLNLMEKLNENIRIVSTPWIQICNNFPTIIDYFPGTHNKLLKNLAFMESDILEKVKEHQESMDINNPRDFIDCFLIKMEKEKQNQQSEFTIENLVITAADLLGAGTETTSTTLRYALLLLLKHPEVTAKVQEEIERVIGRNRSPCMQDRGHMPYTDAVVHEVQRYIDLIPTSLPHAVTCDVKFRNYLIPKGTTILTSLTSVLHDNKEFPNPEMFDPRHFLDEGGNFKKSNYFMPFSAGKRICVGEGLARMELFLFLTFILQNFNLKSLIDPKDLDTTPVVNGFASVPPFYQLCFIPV

[18] = Fraction unbound in mouse plasma; format: ADME, cell-free; summary of the method: as §3
[19] = Volume of distribution at steady state in mouse; format: ADME, organism-based; settings: in vivo, read-out: Vdss
Summary of the method: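 Single 1 mg/kg IV dose of the racemate to male CD-1 mice (n=3). The plasma active enantiomer was quantified by chiral LC-MS/MS, and Vss was taken from the plasma concentration–time profile.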

[20] = Efflux ratio of apparent permeability across human Caco2 cells; format: ADME, cell-based; settings: Caco-2
[21] = target: Cytochrome P450 2C9 (Homo sapiens, UniProt P11712); assay: Inhibition of CYP2C9 (unknown origin); format: ADME
Cytochrome P450 2C9, sequence (P11712 whole entry): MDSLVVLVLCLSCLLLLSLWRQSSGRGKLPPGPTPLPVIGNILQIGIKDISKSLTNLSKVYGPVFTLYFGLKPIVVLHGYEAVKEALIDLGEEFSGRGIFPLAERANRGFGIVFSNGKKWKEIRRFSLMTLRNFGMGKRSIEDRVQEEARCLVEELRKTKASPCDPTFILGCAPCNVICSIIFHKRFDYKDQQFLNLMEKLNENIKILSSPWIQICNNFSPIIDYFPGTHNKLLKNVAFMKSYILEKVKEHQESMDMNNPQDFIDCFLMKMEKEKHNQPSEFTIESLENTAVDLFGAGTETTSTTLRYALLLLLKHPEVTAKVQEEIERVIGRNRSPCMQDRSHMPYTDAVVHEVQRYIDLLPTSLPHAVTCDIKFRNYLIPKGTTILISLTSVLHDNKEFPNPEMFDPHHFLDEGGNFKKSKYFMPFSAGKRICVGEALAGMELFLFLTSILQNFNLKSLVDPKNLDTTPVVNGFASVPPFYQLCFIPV

[22] = Intrinsic clearance in human microsomes; format: ADME, Microsome
[23] = Oral bioavailability in mouse at 30 mg/kg; format: ADME, organism-based; settings: in vivo
[24] = target: T1, Cytochrome P450 1A2 (Homo sapiens, UniProt P05177); assay: Inhibition of CYP1A2 (unknown origin); format: ADME
T1 sequence (P05177 whole entry): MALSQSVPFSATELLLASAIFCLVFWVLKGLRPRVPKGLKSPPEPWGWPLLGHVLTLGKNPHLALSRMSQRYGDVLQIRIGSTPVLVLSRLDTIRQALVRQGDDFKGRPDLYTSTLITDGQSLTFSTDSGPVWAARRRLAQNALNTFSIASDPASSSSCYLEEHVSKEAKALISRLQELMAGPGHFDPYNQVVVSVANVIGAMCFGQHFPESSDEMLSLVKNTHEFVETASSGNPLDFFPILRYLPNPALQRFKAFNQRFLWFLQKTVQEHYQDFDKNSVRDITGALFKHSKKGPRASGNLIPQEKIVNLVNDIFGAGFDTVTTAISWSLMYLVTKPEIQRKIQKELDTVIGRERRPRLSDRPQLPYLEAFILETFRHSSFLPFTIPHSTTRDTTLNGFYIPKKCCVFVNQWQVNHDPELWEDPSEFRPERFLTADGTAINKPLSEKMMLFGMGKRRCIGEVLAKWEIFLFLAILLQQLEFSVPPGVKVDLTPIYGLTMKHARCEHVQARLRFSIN

[25] = Metabolic stability in dog acidified plasma assessed as parent compound remaining after 48 hrs; format: ADME, cell-free, Canis lupus familiaris; settings: read-out: Stability
Summary of the method: (§4)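 Active enantiomer incubated 48 h in mouse, dog or rat plasma, or in dog plasma that had been acidified; remaining enantiomer and formed antipode measured by chiral LC/MS-MS.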

[26] = AUC (infinity) in rat at 1 mg/kg, iv; format: ADME, organism-based; parameters: dose 1 mg/kg, time infinity, route intravenous; settings: in vivo
[27] = Metabolic stability in rat plasma assessed as parent compound remaining after 48 hrs; format: ADME, cell-free; settings: read-out: Stability; summary of the method: as §4
[28] = test system: Canis familiaris; assay: AUC (infinity) in dog assessed as (S)-3-(5-fluoro-1H-indol-3-yl)pyrrolidine-2,5-dione at 1 mg/kg, iv; format: ADME, organism-based, Canis lupus familiaris; parameters: dose 1 mg/kg, route intravenous, time infinity; settings: in vivo
Summary of the method: (§5)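 Pure active (R)-enantiomer given IV at 1 mg/kg to rat, dog and monkey. Exposure (AUCinf) of the (R)- and (S)-enantiomers measured; their AUC ratio reported as an index of in vivo interconversion.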

[29] = Metabolic stability in dog plasma assessed as parent compound remaining after 48 hrs; format: ADME, cell-free, Canis lupus familiaris; settings: read-out: Stability; summary of the method: as §4
[30] = test system: Rattus norvegicus; assay: AUC (infinity) in rat assessed as (S)-3-(5-fluoro-1H-indol-3-yl)pyrrolidine-2,5-dione at 1 mg/kg, iv; format: ADME, organism-based; parameters: dose 1 mg/kg, time infinity, route intravenous; settings: in vivo; summary of the method: as §5
[31] = test system: Cynomolgus monkey; assay: AUC (infinity) in cynomolgus monkey assessed as (S)-3-(5-fluoro-1H-indol-3-yl)pyrrolidine-2,5-dione at 1 mg/kg, iv; format: ADME, organism-based, Macaca fascicularis; parameters: dose 1 mg/kg, route intravenous, time infinity; settings: in vivo; summary of the method: as §5
[32] = AUC (infinity) in dog at 1 mg/kg, iv; format: ADME, organism-based, Canis lupus familiaris; parameters: dose 1 mg/kg, route intravenous, time infinity; settings: in vivo
[33] = Drug metabolism in human hepatocytes in presence of CYP inhibitor ABT; format: ADME, cell-based, Hepatocyte; settings: with ABT (CYP inhibitor), read-out: Drug metabolism
[34] = AUC (infinity) in cynomolgus monkey at 1 mg/kg, iv; format: ADME, organism-based, Macaca fascicularis; parameters: dose 1 mg/kg, route intravenous, time infinity; settings: in vivo
[35] = test system: Cynomolgus monkey; assay: Drug metabolism in cynomolgus monkey assessed as (S)-3-(5-fluoro-1H-indol-3-yl)pyrrolidine-2,5-dione formation at 10 mg/kg, po; format: ADME, organism-based, Macaca fascicularis; settings: in vivo; summary of the method: as §2
[36] = target: Indoleamine 2,3-dioxygenase 1 (Mus musculus, UniProt P28776); assay: Inhibition of mouse IDO-1 using tryptophan as substrate after 22 mins by LC-MS/MS method
Indoleamine 2,3-dioxygenase 1 (Mus musculus, UniProt P28776), sequence (P28776 whole entry): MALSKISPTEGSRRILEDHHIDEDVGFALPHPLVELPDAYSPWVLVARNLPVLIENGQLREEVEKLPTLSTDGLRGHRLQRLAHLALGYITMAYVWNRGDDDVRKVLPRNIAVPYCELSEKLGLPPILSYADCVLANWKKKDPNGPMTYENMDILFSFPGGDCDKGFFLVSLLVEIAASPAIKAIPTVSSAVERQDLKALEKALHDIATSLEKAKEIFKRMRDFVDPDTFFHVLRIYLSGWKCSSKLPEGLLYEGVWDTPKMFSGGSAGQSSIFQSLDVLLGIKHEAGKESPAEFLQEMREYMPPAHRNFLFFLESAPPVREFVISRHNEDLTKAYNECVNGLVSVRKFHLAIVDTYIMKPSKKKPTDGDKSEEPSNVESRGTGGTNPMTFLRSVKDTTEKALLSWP

[37] = Chemical stability in phosphate buffer saline at pH 7.4 assessed as parent compound remaining after 48 hrs; format: physicochemical; settings: phosphate buffered saline, read-out: Stability; summary of the method: as §1
[38] = Drug metabolism in human hepatocytes in absence of CYP inhibitor ABT; format: ADME, cell-based, Hepatocyte; settings: read-out: Drug metabolism
[39] = Metabolic stability in mouse plasma assessed as parent compound remaining after 48 hrs; format: ADME, cell-free; settings: read-out: Stability; summary of the method: as §4
[40] = Inhibition of dog IDO-1 using tryptophan as substrate after 22 mins by LC-MS/MS method

Indoleamine 2,3-dioxygenase 1 (Homo sapiens, UniProt P14902), sequence (P14902 whole entry): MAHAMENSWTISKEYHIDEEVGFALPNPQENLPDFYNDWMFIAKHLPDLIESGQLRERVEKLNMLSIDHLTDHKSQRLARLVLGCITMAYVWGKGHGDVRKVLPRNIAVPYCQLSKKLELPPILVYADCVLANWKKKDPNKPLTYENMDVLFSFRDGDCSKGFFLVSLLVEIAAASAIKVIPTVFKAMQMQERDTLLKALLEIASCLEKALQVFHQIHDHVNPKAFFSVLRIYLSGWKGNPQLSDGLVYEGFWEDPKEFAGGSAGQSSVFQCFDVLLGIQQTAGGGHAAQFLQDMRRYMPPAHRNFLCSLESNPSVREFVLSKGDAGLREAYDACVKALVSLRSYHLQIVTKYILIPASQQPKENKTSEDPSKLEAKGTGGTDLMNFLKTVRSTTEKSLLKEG

O=C1CC(c2c[nH]c3ccc(Cl)cc23)C(=O)N1 (centres undefined)
IC50 [1]: 0.83 µM

O=C1C[C@@H](c2c[nH]c3ccc(F)cc23)C(=O)N1
Drug metabolism [2]: Metabolite_Detected | Drug metabolism [3]: Metabolite_Detected | Drug metabolism [4]: Metabolite detected | Drug metabolism [5]: Metabolite_Detected | Drug metabolism [6]: Metabolite_Detected | fraction unbound at 48 h [7]: 0.286 | Drug metabolism [8]: Metabolite_Detected

N#Cc1ccc2[nH]cc(C3CC(=O)NC3=O)c2c1 (centres undefined)
IC50 [1]: 1.2 µM

COc1ccc2c(C3CC(=O)NC3=O)c[nH]c2c1 (centres undefined)
IC50 [1]: > 50 µM

O=C1C[C@H](c2c[nH]c3ccccc23)C(=O)N1
clearance [9]: < 10 µL/min/mg | fraction unbound [10]: 0.43 | Papp [11]: 28 ×10⁻⁶ cm/s | IC50 [12]: > 10 µM | clearance [13]: 15.6 mL/min/kg | half-life [14]: 58.2 min | IC50 [15]: > 10 µM | bioavailability [16]: 63% | IC50 [17]: > 10 µM | fraction unbound [18]: 0.55 | Vd [19]: 1.2 L/kg | efflux ratio [20]: 0.77 | IC50 [21]: > 10 µM | clearance [22]: < 10 µL/min/mg | bioavailability [23]: 65% | IC50 [24]: > 10 µM

O=C1C[C@H](c2c[nH]c3cc(Cl)c(F)cc23)C(=O)N1
IC50 [1]: 0.58 µM

O=C1C[C@@H](c2c[nH]c3ccccc23)C(=O)N1
IC50 [1]: 83 µM

O=C1CC(c2c[nH]c3ccc(C(F)(F)F)cc23)C(=O)N1 (centres undefined)
IC50 [1]: 9.7 µM

O=C1CC(c2cccc3ccc(Cl)cc23)C(=O)N1 (centres undefined)
IC50 [1]: > 50 µM

O=C1CC(c2cccc3cc(Cl)ccc23)C(=O)N1 (centres undefined)
IC50 [1]: > 50 µM

O=C1C[C@H](c2c[nH]c3ccc(F)cc23)C(=O)N1
remaining at 48 h [25]: 93.5% | AUC(0-inf) [26]: 2270 ng·h/mL | remaining at 48 h [27]: 27% | AUC [28]: 124 ng·h/mL | remaining at 48 h [29]: 30% | AUC [30]: 153 ng·h/mL | AUC [31]: 3516 ng·h/mL | AUC(0-inf) [32]: 696 ng·h/mL | metabolised [33]: 39% | AUC(0-inf) [34]: 6810 ng·h/mL | Drug metabolism [35]: Metabolite_Detected | IC50 [36]: 7.3 µM | remaining at 48 h [37]: 89% | metabolised [38]: 61% | fraction unbound at 48 h [7]: 0.449 | remaining at 48 h [39]: 35% | IC50 [40]: 0.2 µM

O=C1C[C@@H](c2c[nH]c3cc(Cl)c(F)cc23)C(=O)N1
IC50 [1]: > 50 µM
